Reference: PMC3921891 (European journal of pharmacology, 2010)
Entries after “also recorded” stand apart in the source; their conditions may differ. Where two headings read alike, the source gives them in different places. Marks after values point to notes of the source that are not given here.

Experiments:
NMB receptor = details: ref Jensen et al., 2008; Ashwood et al., 1998; cited from earlier work
GRP receptor = details: ref Jensen et al., 2008; Ashwood et al., 1998; cited from earlier work
[1] = system: EGF receptor in NCI-H1299 cells; experiment: EGF receptor tyrosine phosphorylation, Western blot, NCI-H1299 cells; format: cell-based, human
[2] = system: reactive oxygen species in NCI-H1299 cells; experiment: Reactive oxygen species; format: cell-based, human; details: for % Fluorescence Intensity, inhibitor alone (basal): PP2 10 µM or GM6001 (10 µM); for effect on H2O2-induced reactive oxygen species / effect on BA1-induced reactive oxygen species: NAC (5 mM), data not shown; for effect on basal reactive oxygen species: inhibitor alone; for effect on basal reactive oxygen species / effect on BA1-induced reactive oxygen species: PP2 10 µM, GM6001 10 µM
[3] = system: EGF receptor in NCI-H1299 cells transfected with NMB receptor; format: cell-based, human; details: for effect of PP2 / GM6001 on NMB-induced EGF receptor transactivation: 10 µM inhibitor, densitometry of 3 experiments (Fig. 3B, C)
Summary of the method: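 NCI-H1299 cells expressing transfected NMB receptor, grown to a monolayer, held in SIT medium 3 h. Inhibitors were added 30 min before stimulation with 0.1 µM NMB or BA1 for 2 min. Cells were lysed. 400 µg protein was immunoprecipitated overnight at 4°C with anti-phosphotyrosine, run on 4–20% SDS-PAGE and blotted with anti-EGF receptor. Alternatively, 20 µg extract was probed with anti-PY1068-EGF receptor. Detection was by ECL with densitometry.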

[4] = system: ERK (p42/p44 MAP kinase) in NCI-H1299 cells transfected with NMB receptor; experiment: ERK tyrosine phosphorylation, Western blot; format: cell-based, human; details: abstract statement
Summary of the method: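 Monolayers of NCI-H1299 cells with transfected NMB receptor were held in SIT medium 3 h. Inhibitors or anti-growth-factor antibodies (5 µg/ml) were given for 30 min, then 0.1 µM NMB or BA1 for 2 min. Lysate (20 µg) was run on 4–20% gels and blotted with anti-phospho-ERK, with anti-ERK or anti-tubulin as loading controls. Detection was by ECL with densitometry.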

NCI-H1299 cells [5] = experiment: MTT proliferation assay, NCI-H1299; format: cell-based, human
NCI-H1299 cells [6] = experiment: Clonogenic assay, NCI-H1299; format: cell-based, human
[7] = system: TGFα release from NCI-H1299 cells; experiment: TGFα release, TGFα immunoassay; format: cell-based, human; details: inhibitor pretreatment, NMB 100 nM
lung cancer cells = details: in vitro; ref Witta et al., 2006; Ono et al., 2004; Janmaat et al., 2003; cited from earlier work
NSCLC patients = details: particularly a subgroup with EGF receptor mutations; no reference given; cited from earlier work
[8] = Tiron 5 mM, None = 100 ± 7, mean ± S.D. of 6 determinations

COc1ccc(C2(CNC(=O)[C@](C)(Cc3c[nH]c4ccccc34)NC(=O)Nc3ccc([N+](=O)[O-])cc3)CCCCC2)nc1 [PD176252]
affinity for NMB receptor (NMB receptor): high affinity
affinity for GRP receptor (GRP receptor): high affinity

bombesin
tyrosine phosphorylation of the 170 kDa EGF receptor ([1]; native NCI-H1299 cells, 0.1 µM (Fig. 1A)): caused tyrosine phosphorylation of the 170 kDa EGF receptor
increase in EGF receptor tyrosine phosphorylation ([1]; native NCI-H1299 cells, 0.1 µM, 2 min, densitometry analysis of 4 experiments (Fig. 1B)): 1.4 fold

O=S(=O)(O)c1cc(O)c(O)c(S(=O)(=O)O)c1 [Tiron]
effect on NMB-induced reactive oxygen species ([2]; Tiron 5 mM): greatly reduced
% Fluorescence Intensity, inhibitor + H2O2 ([2]; Tiron 5 mM 30 min prior to H2O2 10 µM, 2 hour, mean ± S.D. of 6 determinations, P < 0.01): 200 ± 14 ^b %
% Fluorescence Intensity, inhibitor + NMB ([2]; Tiron 5 mM 30 min prior to NMB 0.1 µM, 2 hour, mean ± S.D. of 6 determinations): 92 ± 9%
% Fluorescence Intensity, inhibitor alone (basal) [2, 8]: 82 ± 11%
effect on H2O2-induced reactive oxygen species ([2]; Tiron 5 mM): greatly reduced
effect on basal reactive oxygen species ([2]; Tiron 5 mM): had little effect
effect of Tiron on NMB-induced EGF receptor transactivation ([3]; 10 mM Tiron (Fig. 4D)): significantly inhibited
effect of Tiron on NMB-induced EGF receptor transactivation ([3]; 0.1 or 1 mM Tiron (Fig. 4C, D)): had little effect
effect of Tiron on NMB-induced EGF receptor transactivation, dose dependence ([3]; 0.1 to 10 mM Tiron (Fig. 4C)): inhibited in a dose-dependent manner

C[C@@](Cc1c[nH]c2ccccc12)(NC(=O)Nc1ccc([N+](=O)[O-])cc1)C(=O)NCC1(c2ccccn2)CCCCC1 [PD168368]
effect on BA1-induced EGF receptor tyrosine phosphorylation ([3]; 1 µM antagonist, 30 min pretreatment, 100 nM BA1, 4 experiments (Fig. 1D)): significantly reversed
effect on NMB-induced EGF receptor transactivation ([3]; data not shown): antagonized the ability of NMB to cause EGF receptor transactivation
effect on EGF receptor transactivation or ERK tyrosine phosphorylation caused by NMB-like peptides [4]: inhibited
effect of 3 µM PD168368 on the gefitinib dose response curve (NCI-H1299 cells [5]; 3 µM PD168368, relative to no additions): shifted to the left
effect of PD168368 alone on proliferation (NCI-H1299 cells [5]; PD168368 alone, mean of 8 determinations (Fig. 5A)): inhibited the proliferation of NCI-H1299 cells in a dose-dependent manner
effect of PD168368 on the gefitinib dose-response curve (NCI-H1299 cells [5]; increasing concentrations of PD168368 with gefitinib (Fig. 5A)): progressive shift to the left of the gefitinib dose-response curve
effect on colony formation (NCI-H1299 cells [6]; 0.3 µM PD168368, 2 weeks (Fig. 5B2)): had little effect on colony formation

OO [H2O2]
generation of reactive oxygen species ([2]; BA1 0.1 µM, NMB 0.1 µM or H2O2 10 µM): significantly increased
% Fluorescence Intensity, stimulus alone ([2]; NMB 0.1 µM, H2O2 10 µM or BA1 0.1 µM, 2 hour, None = 100 ± 7, mean ± S.D. of 6 determinations, P < 0.01): 589 ± 60 ^b %

COc1cc2ncnc(Nc3ccc(Oc4ccccc4)cc3)c2cc1OC [PP2, 4-(4’-Phenoxyanilino)-6,7-dimethoxyquinzoline,6,7-Dimethoxy-N(4-phenoxyphenyl)-4-quinazolinamine]
effect on BA1-induced reactive oxygen species [2]: inhibited the increase in reactive oxygen species
% Fluorescence Intensity, inhibitor alone (basal) [2, 8]: 93 ± 5%
effect on basal reactive oxygen species ([2]; Tiron 5 mM): had little effect
effect on NMB-induced TGFα secretion [7]: reversed
effect of PP2 / GM6001 on NMB-induced EGF receptor transactivation [3]: markedly inhibited; also recorded: reduced significantly

CC(=O)N[C@@H](CS)C(=O)O [NAC, N-acetylcysteine]
effect on BA1-induced reactive oxygen species [2]: reduced
effect on H2O2-induced reactive oxygen species ([2]; Tiron 5 mM): reduced
effect of NAC on NMB-induced EGF receptor tyrosine phosphorylation ([3]; 5 mM NAC pretreatment, NMB 0.1 µM, 4 experiments (Fig. 4A, B)): inhibited

COc1cc2ncnc(Nc3cccc(Cl)c3)c2cc1OC [AG1478, N-(3-Chlorophenyl)-6,7-dimethoxy-4-quinazolinamine]
effect on NMB-induced EGF receptor tyrosine phosphorylation ([1]; AG1478 10 µg/ml, data not shown): inhibited
effect on EGF receptor transactivation or ERK tyrosine phosphorylation caused by NMB-like peptides [4]: inhibited

CNC(=O)[C@H](Cc1c[nH]c2ccccc12)NC(=O)[C@@H](CC(=O)NO)CC(C)C [GM6001, (R)-N4-Hydroxy-N1-[(S)-2-(1H–indol-3-yl)-1-methylcarbamoyl-ethyl]-2-isobutyl-succinamide]
effect on BA1-induced reactive oxygen species [2]: inhibited the increase in reactive oxygen species
% Fluorescence Intensity, inhibitor alone (basal) [2, 8]: 94 ± 4%
effect on basal reactive oxygen species ([2]; Tiron 5 mM): had little effect
effect on NMB-induced TGFα secretion [7]: reversed
effect of PP2 / GM6001 on NMB-induced EGF receptor transactivation [3]: markedly inhibited
effect of PP2 / GM6001 on NMB-induced EGF receptor transactivation ([3]; listed as GM60001): reduced significantly

COc1cc2ncnc(Nc3ccc(F)c(Cl)c3)c2cc1OCCCN1CCOCC1 [gefitinib]
effect on EGF receptor transactivation or ERK tyrosine phosphorylation caused by NMB-like peptides [4]: inhibited
effect on proliferation at 1 and 3 µg/ml (NCI-H1299 cells [5]; gefitinib 1 and 3 µg/ml): having no effect
variation of sensitivity of lung cancer cells to gefitinib (lung cancer cells): up to 2700 fold
effect on colony number and size (NCI-H1299 cells [6]; 1 µg/ml gefitinib, 2 weeks (Fig. 5B3)): slightly reduced colony number and size
NSCLC patients responding (NSCLC patients): 10%
